Laboratory results: ChEMBL document CHEMBL4725387, “Synthesis and pharmacological evaluation of piperidine (piperazine)-amide substituted derivatives as multi-target antipsychotics” (Bioorg Med Chem Lett, 2020)
Active and inactive are the calls of the source. The rule behind the calls is not given here.

What was measured:
Rattus norvegicus = test: Memory enhancement effect in rat assessed as increase in total exploratory time for novel objects at 0.1 to 0.3 mg/kg, po administered 1 hr prior to acquisition trial and measured after 24 hrs by novel object recognition test; assay type: functional, organism-based; conditions: dose mg/kg 0.1-0.3, time 25.0 hrs
D(2) dopamine receptor = D(2) dopamine receptor (Homo sapiens, UniProt P14416); test: Binding affinity to D2 receptor (unknown origin)
Summary of the method: (§1)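 Radioligand displacement binding. Ki is the mean ± SEM of three experiments.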

[1] = target: T1, 5-hydroxytryptamine receptor 2C (Homo sapiens, UniProt P28335); test: Binding affinity to 5HT2C receptor (unknown origin); summary of the method: as §1
T1 sequence (P28335 whole entry): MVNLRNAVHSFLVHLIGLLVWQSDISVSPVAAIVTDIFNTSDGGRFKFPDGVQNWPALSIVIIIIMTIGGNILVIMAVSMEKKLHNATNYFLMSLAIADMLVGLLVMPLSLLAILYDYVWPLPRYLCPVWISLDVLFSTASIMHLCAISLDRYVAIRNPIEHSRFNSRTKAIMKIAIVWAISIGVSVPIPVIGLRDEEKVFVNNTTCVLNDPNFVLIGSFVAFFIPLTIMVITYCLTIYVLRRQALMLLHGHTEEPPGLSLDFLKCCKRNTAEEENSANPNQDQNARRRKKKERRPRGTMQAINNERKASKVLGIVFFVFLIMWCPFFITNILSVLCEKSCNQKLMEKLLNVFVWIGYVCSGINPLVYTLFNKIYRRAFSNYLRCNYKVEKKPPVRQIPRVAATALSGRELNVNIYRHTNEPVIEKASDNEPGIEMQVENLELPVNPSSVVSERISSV

[2] = target: T2, Adrenergic receptor alpha-1 (Homo sapiens, UniProt P35348+P25100+P35368); test: Binding affinity to alpha1 adrenergic receptor (unknown origin); assay type: protein assay
T2 sequence (P35348 whole entry): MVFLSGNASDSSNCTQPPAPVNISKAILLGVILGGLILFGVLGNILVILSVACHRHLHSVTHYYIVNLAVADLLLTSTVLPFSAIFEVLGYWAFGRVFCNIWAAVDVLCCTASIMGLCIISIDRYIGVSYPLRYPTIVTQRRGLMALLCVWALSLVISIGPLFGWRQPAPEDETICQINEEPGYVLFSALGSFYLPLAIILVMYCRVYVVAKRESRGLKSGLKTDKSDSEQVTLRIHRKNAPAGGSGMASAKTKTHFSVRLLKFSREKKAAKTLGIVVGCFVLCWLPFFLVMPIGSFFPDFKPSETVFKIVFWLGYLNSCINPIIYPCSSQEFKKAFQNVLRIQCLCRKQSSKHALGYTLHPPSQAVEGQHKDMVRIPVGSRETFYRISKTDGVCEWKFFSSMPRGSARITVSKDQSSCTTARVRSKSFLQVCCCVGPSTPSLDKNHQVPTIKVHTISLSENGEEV
T2 sequence (P25100 whole entry): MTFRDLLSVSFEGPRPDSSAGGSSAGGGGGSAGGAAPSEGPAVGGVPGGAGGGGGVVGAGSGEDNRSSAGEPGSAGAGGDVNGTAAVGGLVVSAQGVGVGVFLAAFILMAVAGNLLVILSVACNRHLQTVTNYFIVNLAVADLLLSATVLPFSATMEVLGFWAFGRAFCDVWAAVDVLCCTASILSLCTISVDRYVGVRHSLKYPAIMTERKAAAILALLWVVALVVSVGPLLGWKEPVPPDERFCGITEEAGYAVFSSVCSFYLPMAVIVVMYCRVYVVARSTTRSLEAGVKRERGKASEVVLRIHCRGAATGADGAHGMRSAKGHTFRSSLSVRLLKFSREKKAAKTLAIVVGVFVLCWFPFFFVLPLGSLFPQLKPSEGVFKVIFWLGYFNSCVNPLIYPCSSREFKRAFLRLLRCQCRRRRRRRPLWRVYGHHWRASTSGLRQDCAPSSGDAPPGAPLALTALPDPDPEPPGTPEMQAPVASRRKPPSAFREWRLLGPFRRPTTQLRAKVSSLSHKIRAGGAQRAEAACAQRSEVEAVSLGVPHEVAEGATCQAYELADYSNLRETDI
T2 sequence (P35368 whole entry): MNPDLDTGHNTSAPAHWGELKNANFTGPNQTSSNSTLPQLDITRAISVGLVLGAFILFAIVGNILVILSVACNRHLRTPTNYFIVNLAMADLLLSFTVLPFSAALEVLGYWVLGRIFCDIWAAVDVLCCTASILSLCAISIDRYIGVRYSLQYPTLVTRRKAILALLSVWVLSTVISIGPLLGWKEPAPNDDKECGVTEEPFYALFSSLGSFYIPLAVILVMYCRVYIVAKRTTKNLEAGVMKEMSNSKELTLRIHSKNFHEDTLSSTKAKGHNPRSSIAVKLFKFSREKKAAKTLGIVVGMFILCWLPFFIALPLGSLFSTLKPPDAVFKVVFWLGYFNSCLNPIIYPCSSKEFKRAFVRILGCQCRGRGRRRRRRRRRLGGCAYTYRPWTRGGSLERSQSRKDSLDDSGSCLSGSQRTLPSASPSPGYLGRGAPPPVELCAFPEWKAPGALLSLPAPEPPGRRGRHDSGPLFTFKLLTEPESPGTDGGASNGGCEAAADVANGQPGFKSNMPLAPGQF

Mus musculus [3] = test: Antipsychotic activity in po dosed mouse assessed as suppression in DOI-induced head twitching response; assay type: functional
Summary of the method: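 Mouse head twitch induced by DOI 1.0 mg/kg ip. Oral pretreatment at 0.01, 0.03, 0.1, 0.3 and 1.0 mg/kg in 30% PEG 400. ED50 reported with 95% confidence limits.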

Mus musculus [4] = test: Antipsychotic activity in po dosed mouse assessed as reduction in MK-801-induced hyperlocomotor activity; assay type: functional
Summary of the method: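 Mice hyperactivity induced by MK-801 0.3 mg/kg sc, locomotor activity recorded. Oral dosing at 0.01–1.0 mg/kg (five doses) in 30% PEG 400. ED50 reported with 95% confidence limits.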

[5] = Therapeutic index, ratio of ED50 for induction of catalepsy in po dosed mouse to ED50 for antipsychotic activity in po dosed mouse assessed as reduction in MK-801-induced hyperlocomotor activity; assay type: toxicity, organism-based; conditions: in vivo, read-out: Ratio ED50
Summary of the method: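 Therapeutic index is the catalepsy ED50 divided by the efficacy ED50 from the apomorphine climbing or MK-801 hyperactivity model. All were oral dosing in mice, vehicle 30% PEG 400.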

[6] = Cmax in rat at 10 mg/kg, po; assay type: ADME, organism-based; set-up: route oral, dose 10 mg/kg; conditions: in vivo
Summary of the method: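 Male rats, n = 6 per group, given a single oral dose of 10 mg/kg. PK parameters taken from serum concentration–time profiles: Cmax, Tmax, t1/2, AUC0-t, AUC0-∞, CL/F, F%.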

[7] = AUC (0 to infinity) in rat at 3 mg/kg, iv; assay type: ADME, organism-based; set-up: route intravenous, time infinity, dose 3 mg/kg; conditions: in vivo
Summary of the method: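 Male rats, n = 6 per group, given a single intravenous dose of 3 mg/kg. PK parameters taken from serum concentration–time profiles: t1/2, AUC0-t, AUC0-∞, clearance.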

Sequence of D(2) dopamine receptor (P14416 whole entry): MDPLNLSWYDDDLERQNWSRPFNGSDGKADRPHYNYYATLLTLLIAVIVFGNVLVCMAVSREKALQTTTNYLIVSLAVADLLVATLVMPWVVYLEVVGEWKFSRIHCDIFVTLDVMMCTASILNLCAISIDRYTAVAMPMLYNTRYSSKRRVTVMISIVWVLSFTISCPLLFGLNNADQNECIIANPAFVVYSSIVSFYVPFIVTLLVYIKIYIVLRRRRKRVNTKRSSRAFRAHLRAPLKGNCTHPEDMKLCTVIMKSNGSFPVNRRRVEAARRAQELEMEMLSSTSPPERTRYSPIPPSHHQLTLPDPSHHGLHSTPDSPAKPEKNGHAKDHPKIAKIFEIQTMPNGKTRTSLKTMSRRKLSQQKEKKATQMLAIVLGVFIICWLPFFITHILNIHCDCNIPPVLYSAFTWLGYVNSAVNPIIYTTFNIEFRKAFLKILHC

CC(=O)Nc1ccc(OCCCN2CCC(c3noc4cc(F)ccc34)CC2)cc1
Activity (Rattus norvegicus): Active
Ki (D(2) dopamine receptor): 2.1 nM
Ki [1]: 1990 nM
Ki [2]: 3296 nM
Activity (Mus musculus [3]): Dose-dependent effect
ED50 (Mus musculus [3]): 0.22 mg/kg
ED50 (Mus musculus [4]): 0.19 mg/kg
selectivity ratio [5]: 133
Cmax [6]: 745 ng/mL
AUC [7]: 931.48 ng·h/mL
